# Source: ChEMBL document CHEMBL5136969, “A niclosamide-tobramycin hybrid adjuvant potentiates cefiderocol against P. aeruginosa” (2021)
# The source made the active and inactive calls.
# Experiments:
# Pseudomonas aeruginosa [1] = experiment: Antibacterial activity against MDR clinical isolate Pseudomonas aeruginosa PA260 assessed as potentiation of cefiderocol antibacterial activity by measuring FIC index after 18 hrs by microbroth dilution method; assay type: functional
# Summary of the method: (§1)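 Checkerboard in MHB. Cefiderocol was 2-fold serially diluted along one axis and the adjuvant along the other. Inoculum was prepared from 0.5 McFarland saline suspensions diluted 1:50 in MHB, giving about 5 × 10^5 CFU/mL final. Plates ran 18 h at 37 °C, with turbidity confirmed at 590 nm. FIC = combination MIC ÷ MIC alone for each agent, and FIC index = sum of both. Interpretation: ≤0.5 synergy, >0.5–4 additive, >4 antagonism.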
# Escherichia coli [2] = experiment: Potentiation of chloamphenicol-induced antibiotic activity against Escherichia coli ATCC 25922 assessed as MIC fold reduction at 8 ug/ml after 18 hrs by microbroth dilution method; assay type: functional; details: dose 8 µg/ml
# Summary of the method: (§2)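 Adjuvant held at a fixed 8 μg/mL while the antibiotic was 2-fold serially diluted in Mueller-Hinton broth (MHB), per CLSI microbroth dilution. Overnight cultures were adjusted in saline to 0.5 McFarland, then diluted 1:50 in MHB to about 5 × 10^5 CFU/mL final, and incubated 18 h at 37 °C. MIC was the lowest concentration with no visible turbidity, confirmed at 590 nm. Fold potentiation = MIC alone / MIC with adjuvant.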
# Acinetobacter baumannii [3] = experiment: Antibacterial activity against Acinetobacter baumannii LAC-4 assessed as reduction in bacterial growth after 18 hrs in presence of cefiderocol by microbroth dilution method; assay type: functional
# Summary of the method: (§3)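 Checkerboard in Mueller-Hinton broth: cefiderocol 2-fold diluted on one axis, adjuvant 2-fold on the other. Overnight cultures were adjusted to 0.5 McFarland in saline, diluted 1:50 in MHB, and inoculated at about 5 × 10^5 CFU/mL. Incubation was 18 h at 37 °C. Turbidity was read visually and confirmed at 590 nm. FIC index = FIC of antibiotic + FIC of adjuvant; ≤0.5 synergy, >4 antagonism.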
# Pseudomonas aeruginosa [4] = experiment: Antibacterial activity against MDR clinical isolate Pseudomonas aeruginosa PA108590 assessed as reduction in bacterial growth after 18 hrs in presence of cefiderocol by microbroth dilution method; assay type: functional; summary of the method: as §1
# Pseudomonas aeruginosa [5] = experiment: Antibacterial activity against […] Pseudomonas aeruginosa PAO1 assessed as reduction in bacterial growth after 18 hrs by microbroth dilution method; assay type: functional
# Summary of the method: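 Broth microdilution per CLSI in Mueller-Hinton broth (MHB). Overnight cultures were adjusted to 0.5 McFarland in saline, diluted 1:50 in MHB, and added at about 5 × 10^5 CFU/mL final to equal volumes of 2-fold serial dilutions of agent. Incubation was 18 h at 37 °C. MIC was the lowest concentration with no visible turbidity, confirmed by absorbance at 590 nm.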
# Pseudomonas aeruginosa [6] = experiment: Potentiation of moxifloxacin-induced antibiotic activity against Pseudomonas aeruginosa PAO1 assessed as MIC fold reduction at 8 ug/ml after 18 hrs by microbroth dilution method; assay type: functional; details: dose 8 µg/ml
# Escherichia coli [7] = experiment: Potentiation of vancomycin-induced antibiotic activity against Escherichia coli ATCC 25922 assessed as MIC fold reduction at 8 ug/ml after 18 hrs by microbroth dilution method; assay type: functional; details: dose 8 µg/ml
# Pseudomonas aeruginosa [8] = experiment: Potentiation of antibiotic activity against Pseudomonas aeruginosa PA259 assessed as MIC fold reduction in ID-CAMHB condition at 8 ug/ml after 18 hrs by microbroth dilution method; details: dose 8.0 µg/ml
# Pseudomonas aeruginosa [9] = experiment: Potentiation of cefiderocol-induced antibiotic activity against Pseudomonas aeruginosa PAO1 assessed as MIC fold reduction at 8 ug/ml after 18 hrs by microbroth dilution method; assay type: functional; details: dose 8 µg/ml
# Summary of the method: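 Initial screen in MHB using a fixed 8 μg mL−1 of adjuvant combined with each antibiotic under 2-fold dilution. Broth microdilution used about 5 × 10^5 CFU/mL at 37 °C for 18 h, with visible turbidity read and confirmed at 590 nm. Fold-potentiation = antibiotic MIC alone ÷ antibiotic MIC with adjuvant.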
# Enterobacter cloacae = experiment: Antibacterial activity against Enterobacter cloacae 118564 assessed as potentiation of cefiderocol antibacterial activity by measuring FIC after 18 hrs by microbroth dilution method; assay type: functional; summary of the method: as §3
# Pseudomonas aeruginosa [10] = experiment: Potentiation of cefotaxime-induced antibiotic activity against […] Pseudomonas aeruginosa PAO1 assessed as MIC fold reduction at 8 ug/ml after 18 hrs by microbroth dilution method; assay type: functional, organism-based; details: dose 8.0 µg/ml; summary of the method: as §2
# Pseudomonas aeruginosa [11] = experiment: Antibacterial activity against MDR clinical isolate Pseudomonas aeruginosa PA86052 assessed as reduction in bacterial growth after 18 hrs by microbroth dilution method; assay type: functional
# Summary of the method: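 CLSI broth microdilution. Overnight cultures were adjusted in saline to 0.5 McFarland, diluted 1:50 in Mueller-Hinton broth (MHB), and inoculated at about 5 × 10^5 CFU/mL. Agents were 2-fold serially diluted in MHB, mixed 1:1 with inoculum, and held at 37 °C for 18 h. MIC was the lowest concentration with no visible turbidity, confirmed at 590 nm.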
# Escherichia coli [12] = experiment: Antibacterial activity against Escherichia coli 107115 assessed as reduction in bacterial growth after 18 hrs in presence of cefiderocol by microbroth dilution method; assay type: functional; summary of the method: as §3
# Acinetobacter baumannii [13] = experiment: Antibacterial activity against Acinetobacter baumannii AB92247 assessed as reduction in bacterial growth after 18 hrs by microbroth dilution method; assay type: functional
# Summary of the method: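 CLSI microbroth dilution in MHB. Overnight cultures were adjusted to 0.5 McFarland in saline, diluted 1:50, and inoculated at about 5 × 10^5 CFU/mL. Agents were 2-fold serially diluted and incubated 18 h at 37 °C. MIC is the lowest concentration without visible turbidity, confirmed by absorbance at 590 nm. Medium with and without cells served as controls.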
# Pseudomonas aeruginosa [14] = experiment: Potentiation of fosfomycin-induced antibiotic activity against Pseudomonas aeruginosa PAO1 assessed as MIC fold reduction at 8 ug/ml after 18 hrs by microbroth dilution method; assay type: functional; details: dose 8 µg/ml; summary of the method: as §2
# Acinetobacter baumannii [15] = experiment: Potentiation of ciprofloxacin-induced antibiotic activity against Acinetobacter baumannii ATCC 17978 assessed as MIC fold reduction at 8 ug/ml after 18 hrs by microbroth dilution method; assay type: functional; details: dose 8 µg/ml; summary of the method: as §2
# Pseudomonas aeruginosa [16] = experiment: Potentiation of vancomycin-induced antibiotic activity against Pseudomonas aeruginosa PAO1 assessed as MIC fold reduction at 8 ug/ml after 18 hrs by microbroth dilution method; assay type: functional; details: dose 8 µg/ml
# Pseudomonas aeruginosa [17] = experiment: Potentiation of tobramycin-induced antibiotic activity against Pseudomonas aeruginosa PAO1 assessed as MIC fold reduction at 8 ug/ml after 18 hrs by microbroth dilution method; assay type: functional; details: dose 8 µg/ml
# Pseudomonas aeruginosa [18] = experiment: Antibacterial activity against MDR clinical isolate Pseudomonas aeruginosa PA108590 assessed as potentiation of cefiderocol antibacterial activity by measuring FIC index after 18 hrs by microbroth dilution method; assay type: functional
# Summary of the method: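 Checkerboard in MHB (iron-replete, not iron-depleted CAMHB). Cefiderocol was 2-fold serially diluted along one axis and the adjuvant along the other. Inoculum was 0.5 McFarland diluted 1:50, about 5 × 10^5 CFU/mL final. Incubation was 18 h at 37 °C, with turbidity read visually and confirmed at 590 nm. FIC was the MIC in combination over the MIC alone for each agent, and the FIC index was their sum. Cut-offs were ≤0.5 synergy, >0.5–4 additive, >4 antagonism.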
# Escherichia coli [19] = experiment: Potentiation of novobiocin-induced antibiotic activity against Escherichia coli ATCC 25922 assessed as MIC fold reduction at 8 ug/ml after 18 hrs by microbroth dilution method; assay type: functional; details: dose 8 µg/ml
# Pseudomonas aeruginosa [20] = experiment: Antibacterial activity against MDR clinical isolate Pseudomonas aeruginosa PA109084 assessed as reduction in bacterial growth after 18 hrs in presence of cefiderocol by microbroth dilution method; assay type: functional; summary of the method: as §1
smiles,measurement,setting,value
NC[C@H]1O[C@H](O[C@H]2[C@H](OCCCCc3cn(-c4ccc(NC(=O)c5cc(Cl)ccc5O)cc4)nn3)[C@@H](O[C@H]3O[C@H](CO)[C@@H](O)[C@H](N)[C@H]3O)[C@H](N)C[C@@H]2N)[C@H](N)C[C@@H]1O,FIC,Pseudomonas aeruginosa [1],0.063
same,fold change (FC),Escherichia coli [2],4
same,MIC,Acinetobacter baumannii [3],0.25 mg/L
same,MIC,Pseudomonas aeruginosa [4],4 mg/L
same,MIC,Pseudomonas aeruginosa [5],64 mg/L
same,fold change (FC),Pseudomonas aeruginosa [6],4
same,fold change (FC),Escherichia coli [7],4
same,Activity,Pseudomonas aeruginosa [8],Active
same,fold change (FC),Pseudomonas aeruginosa [9],4
same,FIC,Enterobacter cloacae,1
same,Activity,Pseudomonas aeruginosa [10],Active
same,MIC,Pseudomonas aeruginosa [11],> 128 mg/L
same,MIC,Escherichia coli [12],0.25 mg/L
same,MIC,Acinetobacter baumannii [13],> 128 mg/L
same,fold change (FC),Pseudomonas aeruginosa [14],4
same,fold change (FC),Acinetobacter baumannii [15],4
same,fold change (FC),Pseudomonas aeruginosa [16],4
same,fold change (FC),Pseudomonas aeruginosa [17],4
same,FIC,Pseudomonas aeruginosa [18],0.016
same,fold change (FC),Escherichia coli [19],4
same,MIC,Pseudomonas aeruginosa [20],0.5 mg/L
